The list is not random: actives were taken first. Their share in the collection is about 2.7%.
OXTR ag = human OXTR agonists, primary screen, fluorescence, CHO-OTR cells, Fluo-8 calcium; Oxytocin receptor (Homo sapiens), P30559; Fluo-8 calcium fluorescence; normalized: DMSO 0%, oxytocin 100%; activation, % at 3 µM; hit rate 0.32% among 320,000; AID 2435, 2010;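 active = activation above the mean of all tested compounds plus 3 SD, cutoff set per screening run, cut at about 20% in these data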;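 also: peak over basal fluorescence ratio from a 100 s FLIPR kinetic read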
CHO parental Ca = ATP-evoked calcium signal inhibitors, parental CHO, primary screen, counter-screen for OX1R antagonist project, cell-based, fluorescence, Fluo-8 calcium dye; parental CHO-K1, ATP-induced calcium, Fluo-8 fluorescence; inhibition, % at 5.6 µM; hit rate 0.63% among 330,000; AID 463079, 2010;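 active = inhibition above that plate's mean sample inhibition plus 3 SD, cut at about 26% in these data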;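 also: 0% = ATP-challenged DMSO wells and 100% = DMSO wells without ATP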
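Test system: untransfected parental CHO cell line; also added: ATP stimulus; dosing: 5.6 µM, single dose; signal: calcium-sensitive Fluo-8 fluorescence; measure: percent inhibition of ATP-evoked calcium rise, normalized to controls; benchmarks: low control ATP plus DMSO, high control DMSO only; replication: one well per compound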
OXTR potentiator = human OXTR potentiators, primary screen, fluorescence, CHO-OTR cells, Fluo-8 calcium; Oxytocin receptor (Homo sapiens), P30559; Fluo-8 calcium fluorescence, potentiator mode; 0% = oxytocin EC15, 100% = EC100; activation, % at 3 µM; hit rate 0.061% among 320,000;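 active = activation above that plate's cutoff, the mean activation of tested compounds plus 3 SD, cut at about 6.6% in these data, passing the limit was not always enough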;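 also: 100% uses oxytocin at 75 nM as the full agonist control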
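System: human OTR in CHO cells / Also added: sub-maximal oxytocin, roughly EC15 / Control set: EC15 oxytocin low, 75 nM oxytocin high / Schedule: 6 min compound pre-incubation at room temperature, 100 s kinetic read / Compound: single-point 3.0 µM / Replication: singlicate / Technique: Fluo-8 calcium dye fluorescence / Read-out basis: % activation of max/min ratio relative to oxytocin controls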
OX1R antag-1 = antagonists of human orexin 1 receptor (OX1R); AID 485270, 2010; hit rate 1.8% among 330,000; inhibition, % at 6.6 µM; Orexin/Hypocretin receptor type 1 (Homo sapiens), O43613; OX1R-expressing cells, FRET antagonist read-out; in the data active = inhibition mostly above about 38%, no sharp cut-off; inactive = mostly below about 40%;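 also: 0% = agonist challenge alone and 100% = reference antagonist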
Target sequence (O43613 whole entry, looked up): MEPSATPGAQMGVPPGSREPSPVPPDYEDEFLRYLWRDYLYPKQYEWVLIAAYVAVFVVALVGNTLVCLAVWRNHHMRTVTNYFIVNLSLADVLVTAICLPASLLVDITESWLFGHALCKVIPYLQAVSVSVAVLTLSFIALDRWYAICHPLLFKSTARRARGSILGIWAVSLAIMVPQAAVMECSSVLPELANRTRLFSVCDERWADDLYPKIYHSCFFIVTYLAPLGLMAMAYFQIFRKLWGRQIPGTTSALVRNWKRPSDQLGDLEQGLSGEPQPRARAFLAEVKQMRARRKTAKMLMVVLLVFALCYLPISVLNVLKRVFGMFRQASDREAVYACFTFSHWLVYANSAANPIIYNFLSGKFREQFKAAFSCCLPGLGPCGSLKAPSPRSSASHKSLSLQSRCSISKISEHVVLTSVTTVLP
OX1R antag-2 = OX1R (HCRTR1) antagonists, primary screen, fluorescence, CHO/OX1R cells, Fluo-8 calcium, orexin A | Orexin/Hypocretin receptor type 1 (Homo sapiens), O43613 | Fluo-8 calcium fluorescence | inhibition, % at 5 µM | hit rate 0.43% among 330,000 | AID 434989, 2010;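 active = inhibition above its plate's threshold, mean inhibition of all tested compounds on the plate plus 3 SD, cut at about 37% in these data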;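 also: 0% = orexin A challenge wells and 100% = SB-334867-A antagonist wells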
V1aR counter = agonists of human V1a receptor, primary screen, counter-screen for OXTR agonist project, fluorescence, CHO-V1R cells. Vasopressin V1a receptor (Homo sapiens), P37288. Fluo-8 calcium fluorescence, agonist mode; 0% DMSO, 100% 3 nM vasopressin. activation, % at 3 µM. hit rate 0.25% among 320,000;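 active = activation above the mean activation of all tested compounds plus 3 SD, per screening run, cut at about 20% in these data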;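 also: signal is peak over basal fluorescence ratio across a 100 second FLIPR read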
OXTR agonist cf = human OXTR agonists, confirmation, fluorescence, CHO-OTR cells, triplicate | AID 434963, 2010 | hit rate 20% among 390 | activation, % at 3 µM | Fluo-8 calcium fluorescence, agonist | shares compounds with OXTR ag;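 active = mean activation above about 20% derived from the earlier single-dose screen, limit read from the data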;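 also: peak over minimum fluorescence ratio per well during a 100 second FLIPR read; 0% = DMSO alone and 100% = oxytocin high control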
V1R ag counter 3x = V1a receptor agonists, calcium signal, counter-screen for OXTR agonist project, triplicate, fluorescence, CHO-V1R cells. Fluo-8 calcium fluorescence. shares compounds with OXTR ag. activation, % at 3 µM. AID 434991, 2010. hit rate 10% among 390;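 active = mean activation over triplicate exceeds the hit threshold set in the earlier primary screen, cut at about 20% in these data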;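 also: peak over basal fluorescence ratio within a 100 second read; 0% = DMSO alone and 100% = 3 nM vasopressin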
OXTR pot confirm = human OXTR potentiators, confirmation, fluorescence, CHO-OTR cells, triplicate; shares compounds with OXTR potentiator; Fluo-8 calcium fluorescence, potentiation; scaled from low-dose to maximal oxytocin; activation, % at 3 µM; 180 tested, under 10 active; AID 434985, 2010;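 active = mean percent activation over triplicates above a cutoff set from solvent-only control plates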;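 also: compounds tested in the presence of an EC15 dose of oxytocin; 0% = EC15 oxytocin with DMSO and 100% = EC100 oxytocin with DMSO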
OX1R Ca confirm = OX1R (HCRTR1) antagonists, confirmation, fluorescence, CHO/OX1R cells, Fluo-8 calcium, orexin A. shares compounds with OX1R antag-2. orexin A calcium Fluo-8 fluorescence. inhibition, % at 5 µM. hit rate 38% among 1,100; in the data active = inhibition above about 29%;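 also: 0% = agonist challenge alone and 100% = reference antagonist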
CHO Ca counter = ATP-evoked calcium inhibition in parental CHO, counter-screen for OX1R antagonist project, cell-based, fluorescence, CHO-K1, triplicate; ATP-induced calcium, Fluo-8 fluorescence; AID 492965, 2010; inhibition, % at 5.6 µM; shares compounds with OX1R antag-2; hit rate 9.3% among 1,100;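 active = inhibition above a per-plate limit, the mean inhibition of that plate's test compounds plus 3 SD, cut at about 25% in these data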;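 also: 0% = ATP challenge with DMSO and 100% = DMSO without ATP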
OX1R HTRF conf = OX1R (HCRTR1) antagonists, confirmation, cell-based, HTRF; shares compounds with OX1R antag-1; OX1R-expressing cells, HTRF antagonist assay; inhibition, % at 6.6 µM; hit rate 49% among 1,800; AID 492964, 2010; in the data active = inhibition above about 55%;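 also: CHO cells expressing OX1R stimulated with orexin A at about EC80; 0% = agonist challenge alone and 100% = reference antagonist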
CHO-K1 HTRF cnt = signal inhibition in parental CHO-K1 cells, counter-screen for OX1R antagonist project, cell-based, HTRF | shares compounds with OX1R antag-1 | AID 493232, 2011 | inhibition, % at 6.6 µM | HTRF counterscreen | hit rate 48% among 1,800; in the data active = inhibition above about 17%;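 also: 0% = agonist challenge with vehicle and 100% = vehicle alone without agonist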
The depositor's hits bear a star.

Cc1ccc(S(=O)(=O)NCCC(=O)N2CCN(c3ccccc3)CC2)cc1C was read as OXTR ag 1, CHO parental Ca -17, OXTR potentiator -10, OX1R antag-1 8, OX1R antag-2 -12 and V1aR counter 4.
For COC(=O)c1ccccc1NC(=O)CC(=O)Nc1ccccc1C(=O)OC the results were OXTR ag -1, CHO parental Ca -19, OXTR potentiator -14, OX1R antag-1 79*, OX1R antag-2 40, V1aR counter 0, OX1R Ca confirm 56*, CHO Ca counter -7, OX1R HTRF conf 84* and CHO-K1 HTRF cnt 6.
Screening COC(=O)c1nc(-c2ccccc2)nc(-c2ccccc2)c1C(=O)OC returned OXTR ag -4, CHO parental Ca -23, OXTR potentiator -6, OX1R antag-1 10, OX1R antag-2 -18 and V1aR counter -1.
C=CCN1C(=O)/C(=C/c2ccc(O)c(OC)c2)S/C1=N/c1nccs1 was read as OXTR ag 20*, CHO parental Ca 31, OXTR potentiator -10, OX1R antag-1 89*, OX1R antag-2 41, V1aR counter 18, OXTR agonist cf 27*, V1R ag counter 3x 38*, OX1R Ca confirm 36*, CHO Ca counter 22, OX1R HTRF conf 66* and CHO-K1 HTRF cnt 13.
Screening COc1ccc(CCN(C)C(=O)c2oc3ccccc3c2C)cc1OC returned OXTR ag -2, CHO parental Ca -16, OXTR potentiator -5, OX1R antag-1 22, OX1R antag-2 -13 and V1aR counter 0.
Screening CCCOc1ccc(-c2c(C(=O)N/N=C/c3ccc(C)cc3)nnn2-c2nonc2N)cc1 returned OXTR ag 1, CHO parental Ca -36, OXTR potentiator 22*, OX1R antag-1 8, OX1R antag-2 -18, V1aR counter 1 and OXTR pot confirm 3.
For N#Cc1cn(-c2ccccc2)nc1-c1ccco1 the results were OXTR ag -2, CHO parental Ca -10, OXTR potentiator 13*, OX1R antag-1 21, OX1R antag-2 -9, V1aR counter -2 and OXTR pot confirm -3.
O=C(c1cc(COc2ccc3ncccc3c2)on1)N1CCCC1 was read as OXTR ag 9, CHO parental Ca 20, OXTR potentiator -12, OX1R antag-1 29, OX1R antag-2 2 and V1aR counter 10.
For CCCCN1CC(=O)N2[C@H]3c4ccc(OC)cc4OC[C@@H]3[C@H](c3ccccc3)[C@]2(C)C1=O the results were OXTR ag -1, CHO parental Ca -27, OXTR potentiator -3, OX1R antag-1 15, OX1R antag-2 -9 and V1aR counter 0.
For Cc1ccc2nc3c(cc(C(=O)NCCc4ccccc4)c(=N)n3CCCN3CCOCC3)c(=O)n2c1 the results were OXTR ag 1, CHO parental Ca 5, OXTR potentiator -4, OX1R antag-1 115*, OX1R antag-2 -13, V1aR counter 0, OX1R HTRF conf 68* and CHO-K1 HTRF cnt 69*.
For COc1ccc(NC(=O)C2(S(=O)(=O)c3ccc(C)cc3)CC2)cc1 the results were OXTR ag -1, CHO parental Ca -12, OXTR potentiator 0, OX1R antag-1 20, OX1R antag-2 -16 and V1aR counter -1.
CCSc1nsc(NC(=O)Nc2cccc(OC)c2)n1 was read as OXTR ag 22*, CHO parental Ca 43*, OXTR potentiator -25, OX1R antag-1 52*, OX1R antag-2 29, V1aR counter 13, OXTR agonist cf 11 and V1R ag counter 3x 11.
Screening CCOc1ccccc1Oc1c(C)oc2cc(OC(=O)c3ccco3)ccc2c1=O returned OXTR ag -1, CHO parental Ca -18, OXTR potentiator 13*, OX1R antag-1 8, OX1R antag-2 -16, V1aR counter 0 and OXTR pot confirm 1.
CCNc1nc(NC(C)C)nc(N(C)C#N)n1 was read as OXTR ag -1, CHO parental Ca -11, OXTR potentiator 13*, OX1R antag-1 7, OX1R antag-2 -6, V1aR counter 1 and OXTR pot confirm 3.
Screening CC(=O)c1sc(NC(=O)C2(F)C(F)(F)C(F)(F)C(F)(F)C(F)(F)C2(F)F)nc1C returned OXTR ag 21*, CHO parental Ca 16, OXTR potentiator -11, OX1R antag-1 80*, OX1R antag-2 35, V1aR counter 11, OXTR agonist cf 16, V1R ag counter 3x 11, OX1R HTRF conf 71* and CHO-K1 HTRF cnt 26*.
`CCOC(=O)N1CCN(C(=O)C2CCN(C(=O)Nc3ccccc3)CC2)CC1` gave OXTR ag 2, CHO parental Ca -11, OXTR potentiator 11*, OX1R antag-1 13, OX1R antag-2 -7, V1aR counter 2 and OXTR pot confirm 3.

High-throughput results: PubChem BioAssay, The Scripps Research Institute Molecular Screening Center
